# Data taken from ChEMBL document CHEMBL1177643, “Synthesis, DNA-binding ability and anticancer activity of benzothiazole/benzoxazole-pyrrolo[2,1-c][1,4]benzodiazepine conjugates” (Bioorg Med Chem, 2010).
# Several values for one entry are separate records, joined by “and”; a condition that tells them apart may be missing. Equal values may be shown once.
# Assays:
# UACC-257 = experiment: Growth inhibition of human UACC257 cells after 48 hrs by sulforhodamine B assay; type: functional; settings: UACC-257, 48 h
# Method in brief: (§1)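 Panel of 60 human cancer cell lines; for each compound, dose–response curves per cell line measured at a minimum of five concentrations at 10-fold dilutions. Cells exposed continuously to drug for 48 h, and growth was read out by sulforhodamine B staining.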
# K562 = experiment: Growth inhibition of human K562 cells after 48 hrs by sulforhodamine B assay; type: functional; settings: K562, 48 h; method in brief: as §1
# SNB-75 = experiment: Growth inhibition of human SNB75 cells after 48 hrs by sulforhodamine B assay; type: functional; settings: SNB-75, 48 h; method in brief: as §1
# MDA-MB-435 = experiment: Growth inhibition of human MDA-MB-435 cells after 48 hrs by sulforhodamine B assay; type: functional; settings: MDA-MB-435, 48 h; method in brief: as §1
# RXF 393 = experiment: Growth inhibition of human RXF393 cells after 48 hrs by sulforhodamine B assay; type: functional; settings: RXF 393, 48 h; method in brief: as §1
# NCI-H460 = experiment: Growth inhibition of human NCI-H460 cells after 48 hrs by sulforhodamine B assay; type: functional; settings: NCI-H460, 48 h; method in brief: as §1
# TK-10 = experiment: Growth inhibition of human TK10 cells after 48 hrs by sulforhodamine B assay; type: functional; settings: TK-10, 48 h; method in brief: as §1
# HCC 2998 = experiment: Growth inhibition of human HCC2998 cells after 48 hrs by sulforhodamine B assay; type: functional; settings: HCC 2998, 48 h; method in brief: as §1
# SK-OV-3 = experiment: Growth inhibition of human SKOV3 cells after 48 hrs by sulforhodamine B assay; type: functional; settings: SK-OV-3, 48 h; method in brief: as §1
# MOLT-4 = experiment: Growth inhibition of human MOLT4 cells after 48 hrs by sulforhodamine B assay; type: functional; settings: MOLT-4, 48 h; method in brief: as §1
# OVCAR-5 = experiment: Growth inhibition of human OVCAR5 cells after 48 hrs by sulforhodamine B assay; type: functional; settings: OVCAR-5, 48 h; method in brief: as §1
# A549 = experiment: Growth inhibition of human A549 cells after 48 hrs by sulforhodamine B assay; type: functional; settings: A549, 48 h
# Method in brief: (§2)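 Dose–response in each cell line over at least five concentrations at 10-fold dilutions, with 48 h continuous exposure and sulforhodamine B read-out.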
# [1] = Growth inhibition of human […] cells after 48 hrs by sulforhodamine B assay; type: functional; method in brief: as §1
# NCI-H226 = experiment: Growth inhibition of human NCI-H226 cells after 48 hrs by sulforhodamine B assay; type: functional; settings: NCI-H226, 48 h; method in brief: as §1
# HOP-62 = experiment: Growth inhibition of human HOP62 cells after 48 hrs by sulforhodamine B assay; type: functional; settings: HOP-62, 48 h; method in brief: as §1
# SW-620 = experiment: Growth inhibition of human SW620 cells after 48 hrs by sulforhodamine B assay; type: functional; settings: SW-620, 48 h; method in brief: as §1
# LOX IMVI = experiment: Growth inhibition of human LOXIMVI cells after 48 hrs by sulforhodamine B assay; type: functional; method in brief: as §1
# A-375 [2] = experiment: Cell cycle arrest in human A375 cells assessed as accumulation at G0 phase at 2 uM after 24 hrs using propidium iodide staining by flow cytometry; type: functional
# Method in brief: (§3)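 A375 cells (5×10^5) grown 24 h, then exposed to compound 24 h (DMSO control). Trypsin–EDTA harvest, fixed in ice-cold 70% ethanol at 4 °C 30 min, RNase A 37 °C 30 min, propidium iodide staining. DNA content measured by flow cytometry on 20,000 events, gated as sub-G1/G0, G1, S and G2/M.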
# DU-145 = experiment: Growth inhibition of human DU145 cells after 48 hrs by sulforhodamine B assay; type: functional; settings: DU-145, 48 h; method in brief: as §2
# Calf thymus DNA = experiment: Binding affinity to calf thymus duplex-form DNA assessed as cleavage of pBR322 after 16 hrs by restriction endonuclease digestion assay in presence of BamHI; type: nucleic-acid assay; settings: Bos taurus
# Method in brief: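 pBR322 DNA (500 ng) preincubated with compound (5–30 μM) 16 h at 37 °C, then digested with BamHI (20 U) 1 h at 37 °C. Products run on 1% agarose in Tris–acetate EDTA, 80 V, 2 h. Read-out was ethidium bromide staining under UV, with an undigested and a fully digested control.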
# NCI-H23 = experiment: Growth inhibition of human NCI-H23 cells after 48 hrs by sulforhodamine B assay; type: functional; settings: NCI-H23, 48 h; method in brief: as §1
# HT-29 [3] = experiment: Antitumor activity against human HT-29 cells xenografted in SCID mouse assessed as reduction tumor volume at 15 mg/kg, ip measured on day 5; type: functional; settings: route intraperitoneal
# Method in brief: (§4)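 HT29 xenografts in scid mice; dosing ip on days 1, 5 and 9 (q4d), 5 or 10 mg/kg per dose (total 15 or 30 mg/kg); vehicle control group. Tumour volume, body weight and toxicity followed for 35 days. Relative tumour volume = volume on given day / volume on day 1; T/C = mean RTV treated / mean RTV control.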
# HT-29 [4] = experiment: Antitumor activity against human HT-29 cells xenografted in SCID mouse assessed as reduction tumor volume at 15 mg/kg, ip measured on day 14; type: functional; settings: route intraperitoneal; method in brief: as §4
# A-375 [5] = experiment: Cell cycle arrest in human A375 cells assessed as accumulation at G2/M phase at 0.5 uM after 24 hrs using propidium iodide staining by flow cytometry; type: functional; method in brief: as §3
# Mus musculus [6] = experiment: Toxicity in SCID mouse assessed as mortality at 15 mg/kg, ip; type: organism-based; design: dose 15 mg/kg, route intraperitoneal; settings: in vivo
# Method in brief: (§5)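 HT29 xenograft-bearing scid mice dosed ip at 5 or 10 mg/kg on days 1, 5 and 9 (q4d), totalling 15 or 30 mg/kg. Vehicle-treated control group. Body weight, survival and signs of overt toxicity were recorded over the 35-day study.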
# A-375 [7] = experiment: Cell cycle arrest in human A375 cells assessed as accumulation at sub-G0 phase at 1 uM after 24 hrs using propidium iodide staining by flow cytometry; type: functional; method in brief: as §3
# HT-29 [8] = experiment: Antitumor activity against human HT-29 cells xenografted in SCID mouse assessed as reduction tumor volume at 30 mg/kg, ip measured on day 5; type: functional; settings: route intraperitoneal; method in brief: as §4
# HT-29 [9] = experiment: Antitumor activity against human HT-29 cells xenografted in SCID mouse assessed as reduction tumor volume at 30 mg/kg, ip measured on day 17; type: functional; settings: route intraperitoneal; method in brief: as §4
# HT-29 [10] = experiment: Antitumor activity against human HT-29 cells xenografted in SCID mouse assessed as reduction tumor volume at 30 mg/kg, ip measured on day 32; type: functional; settings: route intraperitoneal; method in brief: as §4
# Mus musculus [11] = experiment: Toxicity in SCID mouse assessed as mortality at 50 mg/kg, ip; type: organism-based; design: dose 50 mg/kg, route intraperitoneal; settings: in vivo
# HT-29 [12] = experiment: Antitumor activity against human HT-29 cells xenografted in SCID mouse assessed as reduction tumor volume at 15 mg/kg, ip measured on day 32; type: functional; settings: route intraperitoneal; method in brief: as §4
# A-375 [13] = experiment: Cell cycle arrest in human A375 cells assessed as accumulation at G0/G1 phase at 1 uM after 24 hrs using propidium iodide staining by flow cytometry; type: functional; method in brief: as §3
# HT-29 [14] = experiment: Antitumor activity against human HT-29 cells xenografted in SCID mouse assessed as reduction tumor volume at 15 mg/kg, ip measured on day 21; type: functional; settings: route intraperitoneal; method in brief: as §4
# HT-29 [15] = experiment: Antitumor activity against human HT-29 cells xenografted in SCID mouse assessed as reduction tumor volume at 30 mg/kg, ip measured on day 28; type: functional; settings: route intraperitoneal; method in brief: as §4
# Mus musculus [16] = experiment: Toxicity in SCID mouse assessed as weight loss at 15 mg/kg, ip; type: organism-based; design: dose 15 mg/kg, route intraperitoneal; settings: in vivo; method in brief: as §5
# HT-29 [17] = experiment: Antitumor activity against human HT-29 cells xenografted in SCID mouse assessed as reduction tumor volume at 30 mg/kg, ip measured on day 14; type: functional; settings: route intraperitoneal; method in brief: as §4
SMILES,GI50 (UACC-257),GI50 (K562),GI50 (SNB-75),GI50 (MDA-MB-435),GI50 (RXF 393),GI50 (NCI-H460),GI50 (TK-10),GI50 (HCC 2998),GI50 (SK-OV-3),GI50 (MOLT-4),GI50 (OVCAR-5),GI50 (A549),GI50 [1],GI50 (NCI-H226),GI50 (HOP-62),GI50 (SW-620),GI50 (LOX IMVI),Activity (A-375 [2]),GI50 (DU-145),Activity (Calf thymus DNA),also measured
COc1cc2c(cc1OCCCCC(=O)Nc1ccc(-c3nc4ccccc4s3)cc1)N=C[C@@H]1CCCN1C2=O,1740 nM,1740 nM,1820 nM,1780 nM,1620 nM,1660 nM,3240 nM,1580 nM,4470 nM,1620 nM,3550 nM,3390 nM,1450 nM,2880 nM,2450 nM,1620 nM,1550 nM,15.1%,–,–,–
COc1cc(-c2nc3ccccc3s2)ccc1OCCCCOc1cc2c(cc1OC)C(=O)N1CCC[C@H]1C=N2,2190 nM,339 nM,1230 nM,1350 nM,240 nM,646 nM,1510 nM,646 nM,2400 nM,676 nM,501 nM,2690 nM,309 nM,2400 nM,1410 nM,794 nM,724 nM,20.86%,302 nM,Dose-dependent effect,GI50 (NCI-H23): 1480 nM
COc1cc(-c2nc3ccccc3s2)ccc1OCCCCCOc1cc2c(cc1OC)C(=O)N1CCC[C@H]1C=N2,186 nM,20.4 nM,145 nM,85.1 nM,51.3 nM,39.8 nM,331 nM,126 nM,178 nM,43.6 nM,70.8 nM,240 nM,74.1 nM,214 nM,45.7 nM,56.2 nM,18.2 nM,26.75%,33.9 nM,Dose-dependent effect,T/C (HT-29 [3]): 0.65% and 0.62%; T/C (HT-29 [4]): 0.58% and 0.3%; Activity (A-375 [5]): 15.96%; Activity (Mus musculus [6]): Non-toxic; Activity (A-375 [7]): 2.7%; T/C (HT-29 [8]): 0.85%; T/C (HT-29 [9]): 0.81%; T/C (HT-29 [10]): 0.76%; Activity (Mus musculus [11]): Non-toxic; T/C (HT-29 [12]): 0.76% and 0.16%; Activity (A-375 [13]): 64.26%; T/C (HT-29 [14]): 0.65% and 0.2%; GI50 (NCI-H23): 61.7 nM; T/C (HT-29 [15]): 0.75%; Activity (Mus musculus [16]): Non-toxic; T/C (HT-29 [17]): 0.66%
